Only some compounds are listed: those with a hit (about 3.1% of all), similar ones and a draw of the others.
UHRF1 binding: UHRF1 methylated DNA binding inhibitors, primary screen, counter-screen for MBD2 inhibitor project, biochemical, TR-FRET, human UHRF1, single concentration; AID 687016, 2013; hit rate 0.75% among 370,000; UHRF1 binding to methylated oligo; inhibition, % at 4.4 µM; in the data active means inhibition above about 21%;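 further: UHRF1 SRA domain binding a hemimethylated CpG hairpin DNA probe; 0% = median of test compound wells and 100% = reference inhibitor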
RBBP9 inhibitor: human RBBP9 inhibitors, primary screen, biochemical, fluorescence polarization, FP-Rh probe, HTS; Serine hydrolase RBBP9 (Homo sapiens), O75884; recombinant RBBP9; inhibition, % at 7.94 µM; hit rate 0.2% among 220,000;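 active means inhibition above the campaign mean of all tested compounds plus 3 SD, cut at about 14% in these data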;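 further: plate controls were DMSO wells with RBBP9 for no effect and wells lacking RBBP9 protein for full effect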
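Test system – recombinant human RBBP9 · Input – RBBP9 2.5 µM in dispensing solution, pre-mixing · Medium – Tris buffer pH 8.0, NaCl, Pluronic · Schedule – preincubation 30 min plus labeling 45 min at 25 °C · Measured by – fluorescence polarization · Measure – % inhibition · Controls – DMSO and no-protein wells · Replicates – one well per compound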
ABHD5-PLIN5 inh: ABHD5-PLIN5 interaction inhibitors, primary screen, cell lysate, split luciferase complementation, luminescence | Perilipin-5 (Homo sapiens) + 1-acylglycerol-3-phosphate O-acyltransferase ABHD5 (Homo … | inhibition, % at 4 µM | hit rate 0.78% among 360,000 | Split G. princeps luciferase complementation, 4 h;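 active means inhibition above the mean inhibition across every tested compound plus 3 SD, cut at about 22% in these data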;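 further: 0% = DMSO only wells and the 100% control is not disclosed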
LEDGF integ inh: blockers of LEDGF/p75-dependent integrase strand transfer – biochemical, TR-FRET, high throughput, primary screen | TR-FRET IN-LEDGF/p75 DNA integration, Eu/Cy5 | inhibition, % at 3.7 µM | hit rate 0.64% among 370,000 | HIV-1 integrase (with human LEDGF/p75);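 active means inhibition above the screen-wide mean plus 3 SD, cut at about 13% in these data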;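 further: signal is the Cy5 over europium emission ratio at 671 and 618 nm; 0% = plate median of compound wells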
MBD2 inh: inhibitors of MBD2 binding to methylated DNA, primary screen, biochemical, TR-FRET, DNA-binding domain, human; MBD2 binding to methylated oligonucleotide; AID 686964, 2013; hit rate 0.31% among 370,000; inhibition, % at 4.4 µM; Methyl-CpG-binding domain protein 2 (Homo sapiens), Q9UBB5; in the data active means inhibition above about 13%
PRMT1 FP inh: PRMT1 methyltransferase inhibitors, primary screen, biochemical, fluorescence polarization | inhibition, % at 2.79 µM | recombinant PRMT1, activity-based probe fluorescence polarization | AID 652257, 2013 | hit rate 1.3% among 370,000;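 active means inhibition above about 21% made by adding two undisclosed values, limit read from the data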
PRMT1 inh conf: PRMT1 methyltransferase inhibitors, confirmation, biochemical, fluorescence polarization, triplicate. AID 687036, 2013. shares compounds with PRMT1 FP inh. recombinant His-PRMT1, activity-based probe fluorescence polarization. hit rate 42% among 3,300. inhibition, % at 2.79 µM;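 active means mean inhibition across replicates above the hit cutoff derived for the earlier primary screen, cut at about 22% in these data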
The depositor's hits bear a star; x = no result given.

SMILES | UHRF1 binding | RBBP9 inhibitor | ABHD5-PLIN5 inh | LEDGF integ inh | MBD2 inh | PRMT1 FP inh | PRMT1 inh conf
CCCCCCc1ccc(NC(=O)[C@@H]2CC=C[C@@H]3CCN(Cc4ccccc4)C(=O)[C@@H]32)cc1 | 0 | x | x | 1 | -3 | 1 | x
O=C(OC12CCCN(C1)/C(=C/c1cccnc1)C2)c1cccc(F)c1 (stereo not drawn) | 0 | x | x | -1 | 4 | -1 | x
COC1=C(C)C(O)=C(C(=O)/C=C/c2ccccc2)C(=O)C1(C)C | 1 | x | 20 | -3 | 2 | 3 | x
O=C1c2cccc3c(N4CCCCC4)ccc(c23)C(=O)N1CCO | -18 | -6 | 0 | 1 | -14 | 40* | 13
CCOC(=O)c1cnc2ccccc2c1NCCO | -2 | 8 | 9 | 2 | 3 | -1 | x
CCCCCCOc1ccc(N2C(=O)CC(NCCc3ccc(S(N)(=O)=O)cc3)C2=O)cc1 (stereo not drawn) | 1 | 9 | 3 | 2 | -7 | 42* | 8
COc1ccccc1Cc1c(-c2ccccc2)nc2c(C)cc(Br)cn12 | 14 | x | -9 | -1 | 1 | 7 | x
O=C(O)CN1C(=O)/C(=C\c2ccccc2OCc2ccc(F)cc2)SC1=S | 1 | x | -9 | 1 | 5 | 25* | -1
O=C(CSc1nnc(-c2cccnc2)n1Cc1ccco1)NCc1ccc2c(c1)OCO2 | 1 | -9 | 4 | 0 | 1 | -2 | x
Cc1nc(Nc2cccc(C(F)(F)F)c2)nc2c1C(=O)CC(C)C2 (stereo not drawn) | -3 | -8 | 4 | -3 | -6 | -2 | x
Cc1ccc(N2C(=O)CC(Sc3nc4ccccc4o3)C2=O)cc1Cl (stereo not drawn) | 3 | -13 | 13 | 2 | -2 | 50* | 37*
CC(C)c1ccc(/C=N/n2c(-c3ccccc3)n[nH]c2=S)cc1 | -1 | x | -9 | 7 | 0 | 51* | 21*
COc1ccc(OC)c(S(=O)(=O)Nc2cccc3ccccc23)c1 | -3 | x | -1 | 0 | 0 | -3 | x
Cc1ccc(CNC(=O)COC(=O)c2cccc(S(=O)(=O)N3CCCCC3)c2)cc1 | -2 | x | 2 | -3 | -1 | 86* | 0
O=C(c1c(F)cccc1F)N1CCC(Oc2cccnc2)CC1 | 2 | x | x | 2 | -3 | 0 | x
CCCCCCC(=O)N(O)C1CC(=O)N(c2ccc(Cl)cc2)C1=O (stereo not drawn) | 0 | -6 | 6 | -3 | 0 | 51* | 84*
O=C(O)CCSCC(=O)c1ccc2c(c1)OCCO2 | 1 | -11 | -7 | 3 | 4 | 32* | 4
Cc1nc2ccc(S(=O)(=O)NCC(=O)NCc3cccs3)cc2s1 | 4 | x | x | 0 | 0 | 2 | x
CCC(C)c1c(O)nc(SCC(=O)c2ccccc2)[nH]c1=O (stereo not drawn) | 0 | -4 | -1 | 0 | 2 | 52* | 52*
CC[n+]1c(/C=C/Nc2ccccc2)sc2ccccc21 | -2 | -17 | 3 | 0 | 4 | 18 | x
O=C1c2ccccc2C(=O)N1SC1CCCCC1 | 2 | -2 | 9 | 1 | 2 | 63* | 73*
c1ccc(-c2cc3c(N4CCCC4)ncnc3s2)cc1 | -3 | -8 | 10 | -2 | 1 | 40* | 0
S=C(Nc1ccc(Br)cc1)OCCN1CCCC12CCC(c1ccccc1)CC2 (stereo not drawn) | -1 | x | x | -2 | -11 | 52* | 56*

Screening results: PubChem BioAssay, The Scripps Research Institute Molecular Screening Center
